The values that follow come from PMC3048909 (Journal of medicinal chemistry, 2011).

For the first experiment, the target named is α4β4-nAChR (Homo sapiens, UniProt P30926+P43681). As to the kind of experiment: 86Rb+ efflux assay of nAChR function. The class given is cell-based.
Sequence of α4β4-nAChR (P43681 29-627 limits assumed): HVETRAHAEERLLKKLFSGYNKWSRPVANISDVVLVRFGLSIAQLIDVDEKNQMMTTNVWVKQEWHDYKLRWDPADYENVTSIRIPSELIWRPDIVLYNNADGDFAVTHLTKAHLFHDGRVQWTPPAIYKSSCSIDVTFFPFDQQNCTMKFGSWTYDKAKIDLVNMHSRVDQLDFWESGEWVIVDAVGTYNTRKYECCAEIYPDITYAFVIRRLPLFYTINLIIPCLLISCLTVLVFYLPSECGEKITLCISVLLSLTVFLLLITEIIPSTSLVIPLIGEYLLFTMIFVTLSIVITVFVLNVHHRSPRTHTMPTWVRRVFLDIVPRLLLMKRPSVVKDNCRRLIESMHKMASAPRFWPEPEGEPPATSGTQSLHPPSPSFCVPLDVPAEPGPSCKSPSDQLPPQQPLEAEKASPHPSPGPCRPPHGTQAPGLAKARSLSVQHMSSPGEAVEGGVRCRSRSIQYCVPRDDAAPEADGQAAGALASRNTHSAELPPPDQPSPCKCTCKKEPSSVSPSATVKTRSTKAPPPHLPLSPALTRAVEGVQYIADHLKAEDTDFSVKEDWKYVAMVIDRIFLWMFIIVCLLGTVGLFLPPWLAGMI
Sequence of α4β4-nAChR (P30926 22-498): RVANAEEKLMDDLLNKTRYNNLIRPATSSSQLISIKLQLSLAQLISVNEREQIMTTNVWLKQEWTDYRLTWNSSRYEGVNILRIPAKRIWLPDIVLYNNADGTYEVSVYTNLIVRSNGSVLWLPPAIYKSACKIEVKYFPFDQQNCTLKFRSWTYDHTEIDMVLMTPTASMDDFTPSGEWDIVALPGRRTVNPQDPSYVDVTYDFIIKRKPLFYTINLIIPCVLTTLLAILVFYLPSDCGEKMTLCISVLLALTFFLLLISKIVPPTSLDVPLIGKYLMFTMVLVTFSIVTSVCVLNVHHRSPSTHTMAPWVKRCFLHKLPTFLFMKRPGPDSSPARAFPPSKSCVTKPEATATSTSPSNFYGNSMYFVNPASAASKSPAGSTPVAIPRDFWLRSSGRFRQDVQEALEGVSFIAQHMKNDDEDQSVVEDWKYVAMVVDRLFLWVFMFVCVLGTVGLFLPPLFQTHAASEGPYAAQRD
Conditions: not given
The term IC50 denotes the point on the concentration scale where inhibition reaches its midpoint. In the case of `C[C@@H]1NC(C)(C)CO[C@H]1c1cccc(F)c1` [(S,S)-5b, (S,S)-2-(3’-Fluorophenyl)-3,5,5-trimethylmorpholine], half-maximal inhibition (IC50) was put at 55 µM.

`C[C@@H]1NC(C)(C)CO[C@H]1c1cccc(Br)c1` [(S,S)-5c, (S,S)-2-(3'-Bromophenyl)-3,5,5-trimethylmorpholine] registered an IC50 of 11 µM.

Compound `C[C@H]1[C@H](c2cccc(Cl)c2)OCC(C)(C)N1C` [(S,S)-5d, (S,S)-2-(3'-Chlorophenyl)-3,4,5,5-tetramethylmorpholine] returned an IC50 of 23 µM.

A further experiment deals with α1*-nAChR (muscle-type α1β1γδ-nAChR) (Homo sapiens, UniProt P02708+P07510+P11230+Q07001). As to the kind of experiment: 86Rb+ efflux assay of nAChR function.
Sequence of α1*-nAChR (muscle-type α1β1γδ-nAChR) (P02708 21-457): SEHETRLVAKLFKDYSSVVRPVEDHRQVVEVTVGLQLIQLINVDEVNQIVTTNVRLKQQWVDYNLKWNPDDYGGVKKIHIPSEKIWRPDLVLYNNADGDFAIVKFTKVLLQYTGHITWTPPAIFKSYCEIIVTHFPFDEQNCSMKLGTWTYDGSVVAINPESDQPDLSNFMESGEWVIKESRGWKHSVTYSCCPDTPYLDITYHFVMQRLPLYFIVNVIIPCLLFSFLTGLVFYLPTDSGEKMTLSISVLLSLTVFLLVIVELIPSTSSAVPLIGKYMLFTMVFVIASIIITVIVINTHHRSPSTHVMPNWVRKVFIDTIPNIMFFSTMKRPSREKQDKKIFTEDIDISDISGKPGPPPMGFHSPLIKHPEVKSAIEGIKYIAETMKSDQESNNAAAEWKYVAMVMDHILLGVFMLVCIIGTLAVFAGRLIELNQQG
Sequence of α1*-nAChR (muscle-type α1β1γδ-nAChR) (P11230 24-501): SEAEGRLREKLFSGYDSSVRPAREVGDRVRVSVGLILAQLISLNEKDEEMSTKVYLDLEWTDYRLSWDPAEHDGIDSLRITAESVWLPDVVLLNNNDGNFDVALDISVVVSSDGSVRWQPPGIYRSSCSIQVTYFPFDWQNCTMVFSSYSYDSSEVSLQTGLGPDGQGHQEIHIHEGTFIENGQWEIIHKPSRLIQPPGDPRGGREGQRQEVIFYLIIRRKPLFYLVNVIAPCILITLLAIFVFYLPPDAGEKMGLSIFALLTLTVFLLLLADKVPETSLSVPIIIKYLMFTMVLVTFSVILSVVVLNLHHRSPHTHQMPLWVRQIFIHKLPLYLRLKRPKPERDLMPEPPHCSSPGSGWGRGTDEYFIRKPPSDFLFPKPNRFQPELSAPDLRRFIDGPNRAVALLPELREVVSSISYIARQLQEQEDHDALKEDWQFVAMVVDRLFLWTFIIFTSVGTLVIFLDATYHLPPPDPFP
Sequence of α1*-nAChR (muscle-type α1β1γδ-nAChR) (P07510 23-517): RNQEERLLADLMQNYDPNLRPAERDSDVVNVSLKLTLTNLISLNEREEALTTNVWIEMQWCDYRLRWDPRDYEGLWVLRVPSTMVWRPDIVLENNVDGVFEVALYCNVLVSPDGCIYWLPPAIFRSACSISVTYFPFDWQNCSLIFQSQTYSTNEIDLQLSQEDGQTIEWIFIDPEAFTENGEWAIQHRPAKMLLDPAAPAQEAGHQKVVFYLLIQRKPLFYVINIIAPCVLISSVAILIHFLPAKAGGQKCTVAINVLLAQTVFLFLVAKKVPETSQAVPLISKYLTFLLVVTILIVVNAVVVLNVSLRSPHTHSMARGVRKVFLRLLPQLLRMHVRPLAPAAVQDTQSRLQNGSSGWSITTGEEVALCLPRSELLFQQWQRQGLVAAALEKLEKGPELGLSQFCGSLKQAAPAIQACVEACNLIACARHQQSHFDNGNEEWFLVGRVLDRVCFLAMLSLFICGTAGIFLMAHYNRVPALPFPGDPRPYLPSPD
Sequence of α1*-nAChR (muscle-type α1β1γδ-nAChR) (Q07001 22-517): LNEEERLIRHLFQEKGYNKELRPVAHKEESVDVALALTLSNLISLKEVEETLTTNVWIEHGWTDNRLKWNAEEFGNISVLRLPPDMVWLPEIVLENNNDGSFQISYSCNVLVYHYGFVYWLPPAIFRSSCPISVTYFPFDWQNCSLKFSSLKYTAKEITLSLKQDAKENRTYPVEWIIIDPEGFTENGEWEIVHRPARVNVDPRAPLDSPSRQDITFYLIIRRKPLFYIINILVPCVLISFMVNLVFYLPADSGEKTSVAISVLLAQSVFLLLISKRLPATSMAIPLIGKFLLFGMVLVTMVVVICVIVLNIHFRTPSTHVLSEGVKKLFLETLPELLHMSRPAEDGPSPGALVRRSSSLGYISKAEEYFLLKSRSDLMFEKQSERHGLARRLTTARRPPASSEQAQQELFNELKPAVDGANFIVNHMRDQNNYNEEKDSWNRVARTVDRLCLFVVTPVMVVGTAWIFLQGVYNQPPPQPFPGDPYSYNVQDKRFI
Conditions: not given
The class given is cell-based.
Regarding `C[C@@H]1NC(C)(C)CO[C@H]1c1cccc(F)c1` [(S,S)-5b, (S,S)-2-(3’-Fluorophenyl)-3,5,5-trimethylmorpholine], 34 µM corresponded to half-maximal inhibition (IC50).

As for `C[C@@H]1NC(C)(C)CO[C@H]1c1cccc(Br)c1` [(S,S)-5c, (S,S)-2-(3'-Bromophenyl)-3,5,5-trimethylmorpholine], the IC50 turned out to be 7.3 µM.

For `C[C@H]1[C@H](c2cccc(Cl)c2)OCC(C)(C)N1C` [(S,S)-5d, (S,S)-2-(3'-Chlorophenyl)-3,4,5,5-tetramethylmorpholine], the IC50 was 21 µM.

Another experiment deals with nicotine-induced antinociception (tail-flick). The experiment can be described thus: Blockade of nicotine-induced antinociception, tail-flick test. It counts as in vivo, mice. The note with it: Mus musculus, read-out: AD50 Tail-flick. The essentials: (§1)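 Male ICR mice (20–25 g) were given the test compound to block the acute effects of nicotine. Dose-response curves used at least four doses of test compound, with at least eight mice per dose group. Results are AD50 (mg/kg) with confidence limits, or % effect at the highest dose tested.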
(In hot-plate and tail-flick tests a longer latency is read as antinociception.)
On to `C[C@@H]1NC(C)(C)CO[C@H]1c1cccc(F)c1` [(S,S)-5b, (S,S)-2-(3’-Fluorophenyl)-3,5,5-trimethylmorpholine], for which the ED50 was found to be 0.02 mg/kg.

As for `C[C@@H]1NC(C)(C)CO[C@H]1c1cccc(Br)c1` [(S,S)-5c, (S,S)-2-(3'-Bromophenyl)-3,5,5-trimethylmorpholine], the ED50 was determined as 0.006 mg/kg.

Consider `C[C@H]1[C@H](c2cccc(Cl)c2)OCC(C)(C)N1C` [(S,S)-5d, (S,S)-2-(3'-Chlorophenyl)-3,4,5,5-tetramethylmorpholine], for which the ED50 was 0.13 mg/kg.

Staying with this experiment, now noted: relative to (S,S)-4a.
Consider `C[C@@H]1NC(C)(C)CO[C@H]1c1cccc(Br)c1` [(S,S)-5c, (S,S)-2-(3'-Bromophenyl)-3,5,5-trimethylmorpholine], for which the “More potent in the tail-flick test” value is on record as ~ 33 times.

The next experiment has as its system nicotine-induced hypothermia. As to the kind of experiment: Blockade of nicotine-induced hypothermia. It counts as in vivo, mice. The note with it: Mus musculus, read-out: AD50 Hypothermia. The method in brief:
as §1
With `C[C@@H]1NC(C)(C)CO[C@H]1c1cccc(F)c1` [(S,S)-5b, (S,S)-2-(3’-Fluorophenyl)-3,5,5-trimethylmorpholine], the ED50 was greater than 20 mg/kg.

On to `C[C@@H]1NC(C)(C)CO[C@H]1c1cccc(Br)c1` [(S,S)-5c, (S,S)-2-(3'-Bromophenyl)-3,5,5-trimethylmorpholine], for which the ED50 was greater than 20 mg/kg.

Regarding `C[C@H]1[C@H](c2cccc(Cl)c2)OCC(C)(C)N1C` [(S,S)-5d, (S,S)-2-(3'-Chlorophenyl)-3,4,5,5-tetramethylmorpholine], the ED50 is greater than 20 mg/kg.

The target in the next experiment is human SERT (Homo sapiens, UniProt P31645). The experiment can be described thus: [3H]5HT uptake inhibition, HEK-293 cells expressing human SERT. The class given is cell-based. The note with it: relative to (S,S)-5a.
On to `C[C@@H]1NC(C)(C)CO[C@H]1c1cccc(F)c1` [(S,S)-5b, (S,S)-2-(3’-Fluorophenyl)-3,5,5-trimethylmorpholine], for which the “Decrease in potency for inhibition of 5HT uptake” value was found to be 12 fold.

The subject of the next experiment is nicotine-induced locomotor depression. As to the kind of experiment: Blockade of nicotine-induced locomotor depression. It counts as in vivo, mice. The note with it: Mus musculus, read-out: AD50 Locomotion. The method in brief:
as §1
On to `C[C@@H]1NC(C)(C)CO[C@H]1c1cccc(F)c1` [(S,S)-5b, (S,S)-2-(3’-Fluorophenyl)-3,5,5-trimethylmorpholine], for which the ED50 stood at 4.7 mg/kg.

For `C[C@H]1[C@H](c2cccc(Cl)c2)OCC(C)(C)N1C` [(S,S)-5d, (S,S)-2-(3'-Chlorophenyl)-3,4,5,5-tetramethylmorpholine], the ED50 was determined as 3.8 mg/kg.

Staying with this experiment, now noted: mice, antagonism of acute nicotine; parentheses: confidence limits.
For the compound `C[C@@H]1NC(C)(C)CO[C@H]1c1cccc(Br)c1` [(S,S)-5c, (S,S)-2-(3'-Bromophenyl)-3,5,5-trimethylmorpholine], the “AD50 Locomotion” value is given as 2.1 (0.9–4.8) mg/kg.

The next experiment deals with human NET (Homo sapiens, UniProt P23975). The experiment can be described thus: [3H]NE uptake inhibition, HEK-293 cells expressing human NET. The class given is cell-based.
Sequence of human NET (P23975 whole entry): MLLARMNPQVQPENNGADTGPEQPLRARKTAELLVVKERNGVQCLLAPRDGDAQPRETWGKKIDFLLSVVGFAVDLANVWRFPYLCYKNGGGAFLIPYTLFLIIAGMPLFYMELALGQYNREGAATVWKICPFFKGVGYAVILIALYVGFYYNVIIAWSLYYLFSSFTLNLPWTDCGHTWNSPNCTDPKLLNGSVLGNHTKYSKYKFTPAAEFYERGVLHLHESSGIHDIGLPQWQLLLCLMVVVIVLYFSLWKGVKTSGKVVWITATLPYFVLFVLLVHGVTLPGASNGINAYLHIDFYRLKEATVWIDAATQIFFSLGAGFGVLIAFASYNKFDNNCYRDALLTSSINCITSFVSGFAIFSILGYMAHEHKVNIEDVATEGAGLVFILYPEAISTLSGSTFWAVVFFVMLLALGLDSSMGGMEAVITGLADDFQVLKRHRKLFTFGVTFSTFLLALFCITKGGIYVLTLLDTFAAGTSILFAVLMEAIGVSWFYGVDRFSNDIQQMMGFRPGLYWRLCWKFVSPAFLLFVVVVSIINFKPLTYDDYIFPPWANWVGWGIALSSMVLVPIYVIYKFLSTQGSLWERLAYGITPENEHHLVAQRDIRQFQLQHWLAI
Conditions: not given
In the case of `C[C@@H]1NC(C)(C)CO[C@H]1c1cccc(F)c1` [(S,S)-5b, (S,S)-2-(3’-Fluorophenyl)-3,5,5-trimethylmorpholine], the IC50 turned out to be 0.032 ± 0.003 µM.

`C[C@@H]1NC(C)(C)CO[C@H]1c1cccc(Br)c1` [(S,S)-5c, (S,S)-2-(3'-Bromophenyl)-3,5,5-trimethylmorpholine] registered an IC50 of 0.15 ± 0.02 µM.

Take `C[C@H]1[C@H](c2cccc(Cl)c2)OCC(C)(C)N1C` [(S,S)-5d, (S,S)-2-(3'-Chlorophenyl)-3,4,5,5-tetramethylmorpholine]: the IC50 came out at 0.17 ± 0.02 µM.

Staying with this experiment, now noted: compared to (S,S)-4a.
For `C[C@@H]1NC(C)(C)CO[C@H]1c1cccc(F)c1` [(S,S)-5b, (S,S)-2-(3’-Fluorophenyl)-3,5,5-trimethylmorpholine], the “More potent as NE uptake inhibitor” value stood at 5.6 fold.

Still in this experiment, the particulars now being: relative to (S,S)-5a.
`C[C@@H]1NC(C)(C)CO[C@H]1c1cccc(F)c1` [(S,S)-5b, (S,S)-2-(3’-Fluorophenyl)-3,5,5-trimethylmorpholine]: the “Increase in potency for inhibition of NE uptake” value amounted to 3.2 fold.

For another experiment, the target named is α3β4*-nAChR (Homo sapiens, UniProt P30926+P32297). As to the kind of experiment: 86Rb+ efflux assay of nAChR function. The class given is cell-based.
Sequence of α3β4*-nAChR (P32297 32-505): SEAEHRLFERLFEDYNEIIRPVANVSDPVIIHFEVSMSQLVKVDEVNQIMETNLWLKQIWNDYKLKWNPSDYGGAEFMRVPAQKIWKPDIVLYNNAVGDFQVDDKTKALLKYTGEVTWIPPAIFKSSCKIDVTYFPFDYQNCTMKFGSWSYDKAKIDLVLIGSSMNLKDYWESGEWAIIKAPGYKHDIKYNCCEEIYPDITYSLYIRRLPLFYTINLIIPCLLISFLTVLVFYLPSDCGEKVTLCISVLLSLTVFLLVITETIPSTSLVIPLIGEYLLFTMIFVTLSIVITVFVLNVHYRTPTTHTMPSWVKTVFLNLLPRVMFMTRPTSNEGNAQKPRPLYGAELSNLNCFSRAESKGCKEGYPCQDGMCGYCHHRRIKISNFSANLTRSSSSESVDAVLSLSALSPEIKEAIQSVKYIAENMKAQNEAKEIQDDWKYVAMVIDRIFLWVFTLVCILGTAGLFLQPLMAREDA
Sequence of α3β4*-nAChR (P30926 22-498): as the sequence (P30926 22-498) above
Conditions: not given
Take `C[C@@H]1NC(C)(C)CO[C@H]1c1cccc(F)c1` [(S,S)-5b, (S,S)-2-(3’-Fluorophenyl)-3,5,5-trimethylmorpholine]: inhibition was half-maximal at 5.6 µM (IC50).

For the compound `C[C@@H]1NC(C)(C)CO[C@H]1c1cccc(Br)c1` [(S,S)-5c, (S,S)-2-(3'-Bromophenyl)-3,5,5-trimethylmorpholine], the IC50 was 1.4 µM.

The compound `C[C@H]1[C@H](c2cccc(Cl)c2)OCC(C)(C)N1C` [(S,S)-5d, (S,S)-2-(3'-Chlorophenyl)-3,4,5,5-tetramethylmorpholine] had an IC50 of 2.8 µM.

The experiment is the same for the next values; noted with them: relative to (S,S)-5a.
With `C[C@@H]1NC(C)(C)CO[C@H]1c1cccc(Br)c1` [(S,S)-5c, (S,S)-2-(3'-Bromophenyl)-3,5,5-trimethylmorpholine], the “More potent at α3β4*-nAChR” value is ~ 2 fold.

A further experiment deals with human DAT (Homo sapiens, UniProt Q01959). The experiment can be described thus: [3H]DA uptake inhibition, HEK-293 cells expressing human DAT.
Sequence of human DAT (Q01959 whole entry): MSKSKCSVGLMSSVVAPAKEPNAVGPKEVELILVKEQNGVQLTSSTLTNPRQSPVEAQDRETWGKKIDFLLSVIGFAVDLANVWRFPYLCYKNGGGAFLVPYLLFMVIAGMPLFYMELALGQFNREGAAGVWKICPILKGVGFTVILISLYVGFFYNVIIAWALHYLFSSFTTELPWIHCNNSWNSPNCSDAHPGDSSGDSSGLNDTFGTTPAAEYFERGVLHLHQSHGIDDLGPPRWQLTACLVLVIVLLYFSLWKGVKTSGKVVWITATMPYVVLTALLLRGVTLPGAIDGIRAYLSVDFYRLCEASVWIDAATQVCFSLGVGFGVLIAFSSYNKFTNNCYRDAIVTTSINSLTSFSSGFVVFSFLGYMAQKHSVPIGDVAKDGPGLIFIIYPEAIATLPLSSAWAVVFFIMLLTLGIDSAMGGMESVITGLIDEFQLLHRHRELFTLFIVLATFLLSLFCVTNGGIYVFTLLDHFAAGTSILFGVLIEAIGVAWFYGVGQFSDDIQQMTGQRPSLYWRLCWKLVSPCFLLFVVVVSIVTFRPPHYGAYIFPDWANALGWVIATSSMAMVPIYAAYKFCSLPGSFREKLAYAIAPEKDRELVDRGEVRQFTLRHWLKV
Conditions: not given
It counts as cell-based.
`C[C@@H]1NC(C)(C)CO[C@H]1c1cccc(F)c1` [(S,S)-5b, (S,S)-2-(3’-Fluorophenyl)-3,5,5-trimethylmorpholine] registered a 50% inhibitory concentration (IC50) of 0.061 ± 0.02 µM.

With `C[C@@H]1NC(C)(C)CO[C@H]1c1cccc(Br)c1` [(S,S)-5c, (S,S)-2-(3'-Bromophenyl)-3,5,5-trimethylmorpholine], the IC50 stood at 0.044 ± 0.003 µM.

In the case of `C[C@H]1[C@H](c2cccc(Cl)c2)OCC(C)(C)N1C` [(S,S)-5d, (S,S)-2-(3'-Chlorophenyl)-3,4,5,5-tetramethylmorpholine], the IC50 stood at 0.23 ± 0.06 µM.

The experiment is the same for the next values; noted with them: compared to (S,S)-4a.
Regarding `C[C@@H]1NC(C)(C)CO[C@H]1c1cccc(F)c1` [(S,S)-5b, (S,S)-2-(3’-Fluorophenyl)-3,5,5-trimethylmorpholine], the “More potent as DA uptake inhibitor” value turned out to be 10 fold.

Staying with this experiment, now noted: relative to (S,S)-5a.
As to `C[C@@H]1NC(C)(C)CO[C@H]1c1cccc(F)c1` [(S,S)-5b, (S,S)-2-(3’-Fluorophenyl)-3,5,5-trimethylmorpholine], the “Increase in potency for inhibition of DA uptake” value amounted to 3.7 fold.

In the case of `C[C@@H]1NC(C)(C)CO[C@H]1c1cccc(Br)c1` [(S,S)-5c, (S,S)-2-(3'-Bromophenyl)-3,5,5-trimethylmorpholine], the “Increase in potency for inhibition of DA uptake” value turned out to be 5 fold.

The test system of a further experiment is nicotine-induced antinociception (hot-plate). The experiment can be described thus: Blockade of nicotine-induced antinociception, hot-plate test. The class given is in vivo, mice. The conditions noted are these: Mus musculus, read-out: AD50 Hot-plate. The method in brief:
as §1
With `C[C@@H]1NC(C)(C)CO[C@H]1c1cccc(F)c1` [(S,S)-5b, (S,S)-2-(3’-Fluorophenyl)-3,5,5-trimethylmorpholine], the ED50 was greater than 20 mg/kg.

In the case of `C[C@@H]1NC(C)(C)CO[C@H]1c1cccc(Br)c1` [(S,S)-5c, (S,S)-2-(3'-Bromophenyl)-3,5,5-trimethylmorpholine], the ED50 is greater than 20 mg/kg.

`C[C@H]1[C@H](c2cccc(Cl)c2)OCC(C)(C)N1C` [(S,S)-5d, (S,S)-2-(3'-Chlorophenyl)-3,4,5,5-tetramethylmorpholine]: the ED50 was greater than 20 mg/kg.

The target of another experiment is α4β2-nAChR (Homo sapiens, UniProt P17787+P43681). As to the kind of experiment: 86Rb+ efflux assay of nAChR function. It counts as cell-based.
Conditions: not given
`C[C@@H]1NC(C)(C)CO[C@H]1c1cccc(F)c1` [(S,S)-5b, (S,S)-2-(3’-Fluorophenyl)-3,5,5-trimethylmorpholine] had an IC50 of 23 µM.

Consider `C[C@@H]1NC(C)(C)CO[C@H]1c1cccc(Br)c1` [(S,S)-5c, (S,S)-2-(3'-Bromophenyl)-3,5,5-trimethylmorpholine], for which the IC50 turned out to be 12 µM.

As to `C[C@H]1[C@H](c2cccc(Cl)c2)OCC(C)(C)N1C` [(S,S)-5d, (S,S)-2-(3'-Chlorophenyl)-3,4,5,5-tetramethylmorpholine], 16 µM corresponded to half-maximal inhibition (IC50).
